# Measurements as given in ChEMBL document CHEMBL4229490, “Cytotoxic and NF-κB and mitochondrial transmembrane potential inhibitory pentacyclic triterpenoids from Syzygium corticosum and their semi-synthetic derivatives” (Bioorg Med Chem, 2018).
# Experiments:
# OVCAR-3 = test: Cytotoxicity against human OVCAR3 cells assessed as reduction in cell viability after 72 hrs by CellTiter 96 aqueous one solution assay; assay type: functional, cell-based; conditions: OVCAR-3, 72 h
# Outline: (§1)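 Cells grown in RPMI 1640 with 10% FBS, penicillin and streptomycin; log-phase cells trypsinized, seeded, left overnight at 37 °C in 5% CO₂, then exposed 72 h to samples diluted from DMSO, with DMSO vehicle and paclitaxel control. Viability read by absorbance. IC50 taken relative to vehicle by nonlinear regression; triplicate, three independent experiments.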
# MDA-MB-231 = test: Cytotoxicity against human MDA-MB-231 cells assessed as reduction in cell viability after 72 hrs by CellTiter 96 aqueous one solution assay; assay type: functional, cell-based; conditions: MDA-MB-231, 72 h; outline: as §1
# MDA-MB-435 = test: Cytotoxicity against human MDA-MB-435 cells assessed as reduction in cell viability after 72 hrs by CellTiter 96 aqueous one solution assay; assay type: functional, cell-based; conditions: MDA-MB-435, 72 h; outline: as §1
# HT-29 [1] = test: Cytotoxicity against human HT-29 cells assessed as reduction in cell viability after 72 hrs by CellTiter 96 aqueous one solution assay; assay type: functional, cell-based; conditions: HT-29, 72 h; outline: as §1
# HT-29 [2] = test: Inhibition of mitochondrial membrane potential in human HT-29 cells after 3 hrs by JC-1 staining based fluorescence assay; assay type: functional, cell-based; conditions: HT-29, 3 h
# Transcription factor p65 = Transcription factor p65 (Homo sapiens, UniProt Q04206); test: Inhibition of biotinylated consensus sequence binding to NF-kB p65 in human HeLa nuclear extracts after 3 hrs by ELISA
# DU-145 = test: Cytotoxicity against human DU145 cells assessed as reduction in cell viability after 72 hrs by CellTiter 96 aqueous one solution assay; assay type: functional, cell-based; conditions: DU-145, 72 h
# HeLa = test: Cytotoxicity against human HeLa cells assessed as reduction in cell viability after 72 hrs by CellTiter 96 aqueous one solution assay; assay type: functional, cell-based
# Chain of Transcription factor p65 (Q04206 whole entry): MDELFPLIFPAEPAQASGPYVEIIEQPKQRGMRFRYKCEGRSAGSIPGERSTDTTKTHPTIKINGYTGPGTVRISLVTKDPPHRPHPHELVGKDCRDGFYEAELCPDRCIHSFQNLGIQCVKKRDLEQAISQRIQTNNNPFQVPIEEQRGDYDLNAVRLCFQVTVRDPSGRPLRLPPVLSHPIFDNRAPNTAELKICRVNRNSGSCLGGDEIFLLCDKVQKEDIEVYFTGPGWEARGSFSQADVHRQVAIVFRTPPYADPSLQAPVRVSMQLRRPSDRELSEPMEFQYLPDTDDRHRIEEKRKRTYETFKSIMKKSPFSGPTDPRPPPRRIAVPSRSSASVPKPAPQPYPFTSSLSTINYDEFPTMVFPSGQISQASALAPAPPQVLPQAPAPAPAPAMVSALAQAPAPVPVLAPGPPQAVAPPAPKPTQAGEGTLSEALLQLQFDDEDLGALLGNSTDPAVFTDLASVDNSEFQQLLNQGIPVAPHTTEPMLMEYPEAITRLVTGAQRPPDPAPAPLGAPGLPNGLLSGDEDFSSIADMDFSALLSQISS
SMILES,IC50 (OVCAR-3),IC50 (MDA-MB-231),IC50 (MDA-MB-435),IC50 (HT-29 [1]),IC50 (HT-29 [2]),IC50 (Transcription factor p65),IC50 (DU-145),IC50 (HeLa)
COc1cc(C=O)cc(OC)c1O,> 10 µM,> 10 µM,> 10 µM,> 10 µM,–,–,–,–
CC(=O)/C=C/[C@]12O[C@@]1(C)C[C@@H](O)CC2(C)C,> 10 µM,> 10 µM,> 10 µM,> 10 µM,–,–,–,–
C=C(C)[C@@H]1CC[C@]2(C(=O)OC)CC[C@]3(C(=O)O)[C@H](CC[C@@H]4[C@@]5(C)CC[C@H](O)C(C)(C)[C@@H]5CC[C@]43C)[C@@H]12,–,> 10 µM,–,> 10 µM,> 10 µM,1.5 µM,–,–
CC(=O)CC[C@@H](C1=C[C@@](C)(O)CCC1=O)C(C)C,> 10 µM,> 10 µM,> 10 µM,> 10 µM,–,–,–,–
C=C(C)[C@@H]1CC[C@]2(C(=O)O)CC[C@]3(CO)[C@H](CC[C@@H]4[C@@]5(C)CC[C@H](O)C(C)(C)[C@@H]5CC[C@]43C)[C@@H]12,> 10 µM,> 10 µM,> 10 µM,> 10 µM,> 10 µM,> 10 µM,–,–
C=C(C)[C@H](O)CC[C@](C)(O)[C@H]1CC[C@]2(C)[C@@H]1CC[C@@H]1[C@@]3(C)CC[C@H](O)C(C)(C)[C@@H]3CC[C@]12C,> 10 µM,> 10 µM,> 10 µM,> 10 µM,–,–,–,–
CC1=CC(=O)CC(C)(C)[C@H]1/C=C/[C@@H](C)O,> 10 µM,> 10 µM,> 10 µM,> 10 µM,–,–,–,–
COc1c(C)c(O)c2c(c1C)O[C@H](c1ccc(O)cc1)CC2=O,> 10 µM,> 10 µM,6 µM,> 10 µM,–,–,–,–
C[C@H]1[C@H](C)CC[C@]2(C(=O)O)CC[C@]3(C)C(=CC[C@@H]4[C@@]5(C)CC[C@H](OC(=O)c6ccc(Cl)cc6)C(C)(C)[C@@H]5CC[C@]43C)[C@H]12,–,> 10 µM,–,> 10 µM,> 10 µM,> 10 µM,–,–
COc1c(O)cc2c(=O)oc3c4c(cc5c(=O)oc1c2c35)OCO4,> 10 µM,> 10 µM,> 10 µM,> 10 µM,> 10 µM,–,–,–
COc1c(OC)c2oc(=O)c3cc4c(c5oc(=O)c(c1OC)c2c53)OCO4,> 10 µM,–,> 10 µM,> 10 µM,> 10 µM,> 10 µM,–,–
C=C(C)[C@@H]1CC[C@]2(C(=O)O)CC[C@]3(C)[C@H](CC[C@@H]4[C@@]5(C)C[C@@H](O)[C@H](OC(=O)/C=C/c6ccc(O)cc6)C(C)(C)[C@@H]5CC[C@]43C)[C@@H]12,> 10 µM,> 10 µM,> 10 µM,> 10 µM,> 10 µM,4.7 µM,–,–
C=C(C)[C@@H]1CC[C@]2(C(=O)O)CC[C@]3(C(=O)O)[C@H](CC[C@@H]4[C@@]5(C)CC[C@H](O)C(C)(C)[C@@H]5CC[C@]43C)[C@@H]12,> 10 µM,> 10 µM,> 10 µM,> 10 µM,> 10 µM,> 10 µM,–,–
C=C(C)[C@@H]1CC[C@]2(C(=O)O)CC[C@]3(C)[C@H](CC[C@@H]4[C@@]5(C)CC[C@H](OC(=O)/C=C/c6ccc(O)c(OC)c6)C(C)(C)[C@@H]5CC[C@]43C)[C@@H]12,–,> 10 µM,–,> 10 µM,0.51 µM,5.4 µM,–,–
COc1cc2c(=O)oc3c(OC)c(O)cc4c(=O)oc(c1OC)c2c34,> 10 µM,–,> 10 µM,> 10 µM,> 10 µM,1.6 µM,–,–
CC(=O)/C=C/[C@@]1(O)C(C)=CC(=O)CC1(C)C,> 10 µM,–,> 10 µM,> 10 µM,> 10 µM,–,–,–
C=C(C)[C@@H]1CC[C@]2(C(=O)O)CC[C@]3(C)[C@H](CC[C@@H]4[C@@]5(C)C[C@@H](O)[C@H](O)C(C)(C)[C@@H]5CC[C@]43C)[C@@H]12 [ALPHITOLIC ACID],> 10 µM,> 10 µM,> 10 µM,> 10 µM,> 10 µM,8.7 µM,–,–
C=C(C)[C@@H]1CC[C@]2(C(=O)O)CC[C@]3(C)[C@H](CC[C@@H]4[C@@]5(C)CC[C@H](O)C(C)(C)[C@@H]5CC[C@]43C)[C@@H]12 [BETULINIC ACID],–,> 10 µM,–,> 10 µM,3.5 µM,–,–,–
C=C(C)[C@@H]1CC[C@]2(CO)CC[C@]3(C)[C@H](CC[C@@H]4[C@@]5(C)CC[C@H](O)C(C)(C)[C@@H]5CC[C@]43C)[C@@H]12 [BETULIN],> 10 µM,> 10 µM,> 10 µM,> 10 µM,> 10 µM,8.8 µM,–,–
CC1=CC(=O)CC(C)(C)[C@@]1(O)/C=C/[C@@H](C)O [BLUMENOL A],> 10 µM,> 10 µM,> 10 µM,> 10 µM,> 10 µM,> 10 µM,–,–
CC1(C)CC[C@]2(CO)CC[C@]3(C)C(=CC[C@@H]4[C@@]5(C)CC[C@H](O)C(C)(C)[C@@H]5CC[C@]43C)[C@@H]2C1 [ERYTHRODIOL],> 10 µM,> 10 µM,> 10 µM,> 10 µM,> 10 µM,> 10 µM,–,–
CC1(C)C[C@H](O)C[C@@]2(C)OC(=O)C=C12 [LOLIOLIDE],> 10 µM,> 10 µM,> 10 µM,> 10 µM,> 10 µM,> 10 µM,–,–
CC1(C)CC[C@]2(C(=O)O)CC[C@]3(C)C(=CC[C@@H]4[C@@]5(C)CC[C@H](O)C(C)(C)[C@@H]5CC[C@]43C)[C@@H]2C1 [OLEANOLIC_ACID],> 10 µM,> 10 µM,> 10 µM,> 10 µM,> 10 µM,2.4 µM,–,–
CC(=O)O[C@H]1C(=O)[C@@]2(C)[C@H]([C@H](OC(=O)c3ccccc3)[C@]3(O)C[C@H](OC(=O)[C@H](O)[C@@H](NC(=O)c4ccccc4)c4ccccc4)C(C)=C1C3(C)C)[C@]1(OC(C)=O)CO[C@@H]1C[C@@H]2O [PACLITAXEL],0.013 µM,0.017 µM,0.013 µM,0.009 µM,–,–,–,–
COc1c(C)c(O)c2c(=O)cc(-c3ccc(O)cc3)oc2c1C [SIDEROXYLIN],> 10 µM,> 10 µM,> 10 µM,> 10 µM,> 10 µM,> 10 µM,–,–
C[C@H]1[C@H](C)CC[C@]2(C(=O)O)CC[C@]3(C)C(=CC[C@@H]4[C@@]5(C)CC[C@H](O)C(C)(C)[C@@H]5CC[C@]43C)[C@H]12 [URSOLIC ACID],–,5.9 µM,13.1 µg/mL,11.1 µg/mL,3.5 µM,0.031 µM,11.1 to 13.1 µg/mL,11.1 to 13.1 µg/mL
C[C@H]1[C@H](C)CC[C@]2(CO)CC[C@]3(C)C(=CC[C@@H]4[C@@]5(C)CC[C@H](O)C(C)(C)[C@@H]5CC[C@]43C)[C@H]12 [UVAOL],> 10 µM,> 10 µM,> 10 µM,> 10 µM,> 10 µM,> 10 µM,–,–
